Measured values: ChEMBL document CHEMBL4028864 (J Med Chem, 2017)
Converted amounts (≈) assume the structure as drawn. The source made the active and inactive calls. The calls are words filed in the database; no cut-off is given here.

Columns and labels:
MCF7 = assay: cells; format: functional, cell-based; conditions: Homo sapiens, MCF7, 72 h
[1] = biological target: T1, Tyrosine-protein kinase JAK2 (Homo sapiens, UniProt O60674); assay: Inhibition of human JAK2 using poly[Glu:Tyr] as substrate in presence of [gamma-33P]-ATP
T1 sequence (O60674 whole entry, the tested form may be a part): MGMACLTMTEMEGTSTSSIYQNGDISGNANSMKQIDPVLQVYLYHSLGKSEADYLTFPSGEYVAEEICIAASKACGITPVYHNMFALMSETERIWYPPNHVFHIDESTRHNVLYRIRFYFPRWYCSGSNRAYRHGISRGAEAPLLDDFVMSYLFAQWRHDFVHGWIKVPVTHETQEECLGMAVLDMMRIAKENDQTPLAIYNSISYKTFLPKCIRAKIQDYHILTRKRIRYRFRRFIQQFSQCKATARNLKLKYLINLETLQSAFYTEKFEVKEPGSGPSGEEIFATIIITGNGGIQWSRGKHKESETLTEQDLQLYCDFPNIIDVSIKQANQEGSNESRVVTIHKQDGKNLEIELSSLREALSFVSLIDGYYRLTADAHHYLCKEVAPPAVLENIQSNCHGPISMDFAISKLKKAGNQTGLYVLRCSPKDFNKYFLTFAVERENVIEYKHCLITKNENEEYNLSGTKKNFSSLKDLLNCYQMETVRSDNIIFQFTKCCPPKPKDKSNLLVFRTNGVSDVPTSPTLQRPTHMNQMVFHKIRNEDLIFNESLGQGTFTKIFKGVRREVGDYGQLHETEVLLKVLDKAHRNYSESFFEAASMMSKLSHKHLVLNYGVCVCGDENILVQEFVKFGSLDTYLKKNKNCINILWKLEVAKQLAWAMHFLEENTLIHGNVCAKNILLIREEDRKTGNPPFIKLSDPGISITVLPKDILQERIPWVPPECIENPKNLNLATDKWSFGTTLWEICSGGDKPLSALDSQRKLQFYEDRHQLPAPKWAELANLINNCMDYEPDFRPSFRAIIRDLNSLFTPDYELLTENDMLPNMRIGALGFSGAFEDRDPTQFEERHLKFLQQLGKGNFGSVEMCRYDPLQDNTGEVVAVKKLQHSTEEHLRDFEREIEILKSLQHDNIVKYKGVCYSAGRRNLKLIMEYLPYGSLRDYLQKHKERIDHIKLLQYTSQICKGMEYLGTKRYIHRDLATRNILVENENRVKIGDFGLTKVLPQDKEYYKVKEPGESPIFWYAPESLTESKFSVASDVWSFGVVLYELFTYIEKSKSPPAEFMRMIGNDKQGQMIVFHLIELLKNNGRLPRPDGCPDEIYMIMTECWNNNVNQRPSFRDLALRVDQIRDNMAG

Histone deacetylase 11 = Histone deacetylase 11 (Homo sapiens, UniProt Q96DB2); assay: Inhibition of C-terminal His tagged human recombinant HDAC11 (1 to 347 residues) expressed in Baculovirus infected insect cells in presence of ATP
Chain of Histone deacetylase 11 (Q96DB2 whole entry, the tested form may be a part): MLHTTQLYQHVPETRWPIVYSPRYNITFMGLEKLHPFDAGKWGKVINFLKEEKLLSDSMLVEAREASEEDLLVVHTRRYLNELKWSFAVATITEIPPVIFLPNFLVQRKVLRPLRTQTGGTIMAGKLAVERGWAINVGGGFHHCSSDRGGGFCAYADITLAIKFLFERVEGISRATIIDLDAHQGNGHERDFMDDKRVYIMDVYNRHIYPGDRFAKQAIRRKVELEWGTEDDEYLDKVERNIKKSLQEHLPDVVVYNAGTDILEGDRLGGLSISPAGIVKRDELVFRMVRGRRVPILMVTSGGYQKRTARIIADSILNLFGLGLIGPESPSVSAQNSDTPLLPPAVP
In short: (§1)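 HDAC enzyme inhibition was run by a contract laboratory.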

[2] = biological target: T1, Tyrosine-protein kinase JAK2; assay: Binding affinity to N-terminal His tagged human recombinant JAK2 (1014 to 1132 residues) expressed in Escherichia coli after 60 to 90 mins by LC/MS analysis; conditions: read-out: Kd(app)
HCT-116 = assay: Antiproliferative activity against human HCT116 cells after 72 hrs by MTT assay; format: functional, cell-based; conditions: HCT-116, 72 h
TAMH = assay: cells; format: ADME, cell-based; conditions: Mus musculus, 24 h
cells [3] = format: functional, cell-based; conditions: Homo sapiens, KHYG, 48 h
OPM-2 = assay: Antiproliferative activity against human OPM2 cells after 48 hrs by CellTiter-Glo luminescent assay; format: functional, cell-based; conditions: OPM-2, 48 h
[4] = Volume of distribution at steady state in Wistar rat at 1 mg/kg, iv by LC-MS/MS analysis; format: ADME, organism-based; conditions: in vivo, read-out: Vdss
In short: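 Wistar rats given a single 1 mg/kg iv dose. Plasma concentration–time profiles were plotted as mean ± SEM and sampled through 24 h postdose. Values were taken from the iv profile.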

[5] = Terminal half life in Wistar rat at 5 mg/kg, po administered via gavage by LC-MS/MS analysis; format: ADME, organism-based; conditions: in vivo, read-out: beta t1/2 (converted)
In short: (§2)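 Wistar rats given a single 5 mg/kg oral dose. Plasma concentration–time profiles were plotted as mean ± SEM and sampled through 24 h postdose.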

Histone deacetylase 8 = Histone deacetylase 8 (Homo sapiens, UniProt Q9BY41); assay: Inhibition of C-terminal His tagged human recombinant HDAC8 (1 to 377 residues) expressed in Baculovirus infected insect cells in presence of ATP
Chain of Histone deacetylase 8 (Q9BY41 whole entry, the tested form may be a part): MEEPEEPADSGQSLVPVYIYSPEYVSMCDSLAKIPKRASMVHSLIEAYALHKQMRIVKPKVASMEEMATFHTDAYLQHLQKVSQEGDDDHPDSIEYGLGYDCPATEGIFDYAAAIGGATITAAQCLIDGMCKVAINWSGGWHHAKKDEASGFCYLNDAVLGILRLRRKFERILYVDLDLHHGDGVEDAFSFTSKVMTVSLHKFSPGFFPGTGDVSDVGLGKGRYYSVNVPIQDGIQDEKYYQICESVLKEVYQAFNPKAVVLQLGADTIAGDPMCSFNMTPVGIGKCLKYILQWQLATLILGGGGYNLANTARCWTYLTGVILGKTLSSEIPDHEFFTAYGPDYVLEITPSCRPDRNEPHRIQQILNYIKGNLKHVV
In short: as §1

[6] = Thermodynamic aqueous solubility of the compound at pH 7.4 after 24 hrs by UV absorbance based assay; format: physicochemical; conditions: read-out: Therm_solubility
In short: (§3)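 A 20 mM DMSO stock was diluted 1:100 into pH 7.4 PBS, then shaken at 250 rpm for 3 or 24 h at 22.5 ± 2.5 °C. The mixture was filtered and the filtrate diluted with acetonitrile/universal buffer. Absorbance was read at 310 nm against a 6.25–200 μM calibration curve, in triplicate.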

cells [7] = format: ADME, cell-based; conditions: Homo sapiens, AC10, 24 h
[8] = Oral bioavailability in Wistar rat at 5 mg/kg administered via gavage by LC-MS/MS analysis; format: ADME, organism-based; conditions: in vivo
In short: as §2

HL-60 = assay: Antiproliferative activity against human HL60 cells; format: functional, cell-based
[9] = Tmax in Wistar rat at 5 mg/kg, po administered via gavage by LC-MS/MS analysis; format: ADME, organism-based; conditions: in vivo
In short: as §2

Plasma = assay: Drug uptake in Wistar rat plasma at 5 mg/kg, po administered via gavage or 1 mg/kg, iv up to 2 hrs by LC-MS/MS analysis; format: ADME, organism-based; conditions: in vivo
In short: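 Wistar rats dosed once at 5 mg/kg po or 1 mg/kg iv. Plasma levels were followed as mean ± SEM over 24 h postdose and checked against the limit of quantitation at each time point.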

MOLM-14 = assay: cells; format: functional, cell-based; conditions: Homo sapiens, MOLM-14, 48 h
[10] = biological target: Protein deacetylase HDAC6 (Homo sapiens) (UniProt Q9UBN7); assay: Inhibition of HDAC6 in human MOLM14 cells assessed as increase in acetylated tubulin level up to 3 uM after 16 hrs by immunoblotting analysis; format: cell-based
Chain of Protein deacetylase HDAC6 (Homo sapiens) (Q9UBN7 whole entry): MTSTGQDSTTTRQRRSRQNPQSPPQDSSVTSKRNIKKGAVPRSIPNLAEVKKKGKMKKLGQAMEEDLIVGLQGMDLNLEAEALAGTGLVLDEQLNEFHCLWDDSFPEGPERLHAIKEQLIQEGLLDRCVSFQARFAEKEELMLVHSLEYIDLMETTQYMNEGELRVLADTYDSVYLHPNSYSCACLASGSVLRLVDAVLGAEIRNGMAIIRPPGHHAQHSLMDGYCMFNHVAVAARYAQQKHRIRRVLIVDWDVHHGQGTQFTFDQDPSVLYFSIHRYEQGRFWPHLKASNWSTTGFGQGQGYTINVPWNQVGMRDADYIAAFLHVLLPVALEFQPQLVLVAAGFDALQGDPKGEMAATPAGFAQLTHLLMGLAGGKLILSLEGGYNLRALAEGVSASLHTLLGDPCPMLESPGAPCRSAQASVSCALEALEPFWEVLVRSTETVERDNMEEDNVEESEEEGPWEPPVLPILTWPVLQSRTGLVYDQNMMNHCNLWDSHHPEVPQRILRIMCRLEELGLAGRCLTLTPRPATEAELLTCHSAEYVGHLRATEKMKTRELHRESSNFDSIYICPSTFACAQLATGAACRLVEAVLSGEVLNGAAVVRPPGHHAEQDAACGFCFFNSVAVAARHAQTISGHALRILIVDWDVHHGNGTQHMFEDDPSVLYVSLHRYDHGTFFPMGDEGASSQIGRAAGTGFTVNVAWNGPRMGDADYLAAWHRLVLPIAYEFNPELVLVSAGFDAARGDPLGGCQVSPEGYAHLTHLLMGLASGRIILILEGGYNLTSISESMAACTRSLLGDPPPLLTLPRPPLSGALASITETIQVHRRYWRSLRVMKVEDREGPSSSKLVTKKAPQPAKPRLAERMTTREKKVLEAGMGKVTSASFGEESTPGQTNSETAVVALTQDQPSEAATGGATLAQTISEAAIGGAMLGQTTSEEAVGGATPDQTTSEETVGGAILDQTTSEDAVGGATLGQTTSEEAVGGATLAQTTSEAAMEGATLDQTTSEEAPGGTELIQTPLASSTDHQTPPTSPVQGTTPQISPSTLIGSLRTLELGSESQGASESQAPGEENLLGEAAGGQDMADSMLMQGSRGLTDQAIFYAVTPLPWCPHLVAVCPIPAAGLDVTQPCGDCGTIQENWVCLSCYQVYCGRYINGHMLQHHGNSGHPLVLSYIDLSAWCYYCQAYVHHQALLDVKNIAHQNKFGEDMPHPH
In short: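 KMS-12-BM and MOLM-14 cells were treated for 16 h and then lysed. Acetylated tubulin was detected by immunoblotting, and membranes were reprobed for total tubulin as loading control.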

MDA-MB-231 = assay: cells; format: functional, cell-based; conditions: Homo sapiens, MDA-MB-231, 72 h
MV4-11 = assay: cells; format: functional, cell-based; conditions: Homo sapiens, MV4-11, 48 h
[11] = AUC (0 to infinity) in Wistar rat at 5 mg/kg, po administered via gavage by LC-MS/MS analysis; format: ADME, organism-based; design: dose 5 mg/kg, time infinity, route oral; conditions: in vivo
In short: as §2

[12] = biological target: Inhibitor of nuclear factor kappa-B kinase subunit beta (Homo sapiens) (UniProt O14920); assay: Inhibition of wild type human IKKbeta (M1 to S756 residues) expressed in mammalian cells assessed as residual activity at 1 uM by KINOMEscan assay relative to control; format: cell-based
[13] = biological target: Histone deacetylase 4 (Homo sapiens) (UniProt P56524); assay: Inhibition of N-terminal GST tagged/C-terminal His tagged human recombinant HDAC4 (627 to 1084 residues) expressed in Baculovirus infected insect cells in presence of ATP; conditions: concentration not given here
Chain of Histone deacetylase 4 (Homo sapiens) (P56524 whole entry, the tested form may be a part): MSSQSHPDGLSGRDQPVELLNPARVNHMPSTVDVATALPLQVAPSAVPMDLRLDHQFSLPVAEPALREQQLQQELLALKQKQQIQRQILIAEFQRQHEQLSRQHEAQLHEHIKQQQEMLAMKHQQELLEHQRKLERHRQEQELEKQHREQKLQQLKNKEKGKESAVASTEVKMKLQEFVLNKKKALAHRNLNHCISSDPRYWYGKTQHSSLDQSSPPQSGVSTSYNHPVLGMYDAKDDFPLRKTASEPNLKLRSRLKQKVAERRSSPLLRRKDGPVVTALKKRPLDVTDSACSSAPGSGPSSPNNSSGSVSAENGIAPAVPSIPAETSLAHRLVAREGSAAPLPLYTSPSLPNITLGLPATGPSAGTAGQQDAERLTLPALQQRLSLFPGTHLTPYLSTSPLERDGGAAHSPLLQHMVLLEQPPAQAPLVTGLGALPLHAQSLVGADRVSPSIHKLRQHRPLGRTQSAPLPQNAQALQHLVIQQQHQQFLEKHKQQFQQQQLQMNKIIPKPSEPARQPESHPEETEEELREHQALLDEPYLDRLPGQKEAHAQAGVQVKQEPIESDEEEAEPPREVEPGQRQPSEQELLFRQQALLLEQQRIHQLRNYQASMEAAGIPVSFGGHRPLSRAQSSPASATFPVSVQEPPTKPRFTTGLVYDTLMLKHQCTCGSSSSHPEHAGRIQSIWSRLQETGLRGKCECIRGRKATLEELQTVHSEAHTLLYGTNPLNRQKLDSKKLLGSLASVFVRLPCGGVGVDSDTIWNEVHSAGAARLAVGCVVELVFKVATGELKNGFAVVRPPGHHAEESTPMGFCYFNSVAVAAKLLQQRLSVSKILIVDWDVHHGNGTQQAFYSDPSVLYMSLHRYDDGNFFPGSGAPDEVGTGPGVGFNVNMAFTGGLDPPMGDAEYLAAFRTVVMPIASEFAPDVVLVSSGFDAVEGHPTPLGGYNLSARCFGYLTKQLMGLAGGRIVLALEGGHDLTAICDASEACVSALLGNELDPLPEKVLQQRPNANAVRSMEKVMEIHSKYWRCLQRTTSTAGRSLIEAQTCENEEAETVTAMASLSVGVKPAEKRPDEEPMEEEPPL
In short: as §1

PC-3 = assay: cells; format: functional, cell-based; conditions: Homo sapiens, PC-3, 72 h
KG-1 = assay: cells; format: functional, cell-based; conditions: Homo sapiens, KG-1, 48 h
[14] = biological target: NUAK family SNF1-like kinase 2 (Homo sapiens) (UniProt Q9H093); assay: Inhibition of wild type human SNARK (P22 to A333 residues) expressed in mammalian cells assessed as residual activity at 1 uM by KINOMEscan assay relative to control; format: cell-based
Chain of NUAK family SNF1-like kinase 2 (Homo sapiens) (Q9H093 whole entry, the tested form may be a part): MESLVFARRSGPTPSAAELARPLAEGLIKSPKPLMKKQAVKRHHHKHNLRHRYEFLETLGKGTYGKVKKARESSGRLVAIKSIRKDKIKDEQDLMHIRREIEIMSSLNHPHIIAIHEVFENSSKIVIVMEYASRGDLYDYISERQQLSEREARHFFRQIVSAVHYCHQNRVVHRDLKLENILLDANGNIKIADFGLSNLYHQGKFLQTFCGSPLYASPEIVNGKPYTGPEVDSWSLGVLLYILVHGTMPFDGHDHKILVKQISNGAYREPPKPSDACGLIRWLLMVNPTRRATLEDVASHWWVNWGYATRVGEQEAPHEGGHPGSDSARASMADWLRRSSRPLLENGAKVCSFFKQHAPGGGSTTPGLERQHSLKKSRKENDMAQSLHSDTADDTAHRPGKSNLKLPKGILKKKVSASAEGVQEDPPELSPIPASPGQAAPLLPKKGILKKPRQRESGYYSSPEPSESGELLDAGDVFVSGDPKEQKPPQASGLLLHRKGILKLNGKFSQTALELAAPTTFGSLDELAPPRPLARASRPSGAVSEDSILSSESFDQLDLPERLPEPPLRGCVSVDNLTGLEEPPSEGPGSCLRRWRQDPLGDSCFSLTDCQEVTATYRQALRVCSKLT

[15] = Half life in rat liver microsome preincubated for 5 mins followed by NADPH addition by LC-MS/MS analysis; format: ADME; conditions: liver microsomes
[16] = Thermodynamic aqueous solubility of the compound at pH 7.4 after 3 hrs by UV absorbance based assay; format: physicochemical; conditions: read-out: Therm_solubility
In short: as §3

KMS-12-BM = assay: cells; format: functional, cell-based; conditions: Homo sapiens, 48 h

O=C(CCCCCCn1cc(-c2ncnc3[nH]ccc23)cn1)NO
IC50 (MCF7): 840 nM
IC50 [1]: 75 nM
IC50 (Histone deacetylase 11): 31 nM
Kd [2]: 5 µM
IC50 (HCT-116): 2320 nM
IC50 (TAMH): 4.63 µM
IC50 (cells [3]): 570 nM
IC50 (OPM-2): 2160 nM
Vd [4]: 1.49 L/kg
half-life [5]: 34.8 min
IC50 (Histone deacetylase 8): 469 nM
solubility thermodynamic at 24 h [6]: > 73 µg/mL
IC50 (cells [7]): > 100 µM
bioavailability [8]: 1.4%
IC50 (HL-60): 7.36 µM
Tmax [9]: 4.98 min
Drug uptake (Plasma): Active
IC50 (MOLM-14): 740 nM
inhibition [10]: Active
IC50 (MDA-MB-231): 790 nM
IC50 (MV4-11): 460 nM
AUC(0-inf) [11]: 12.3 ng·h/mL
Activity [12]: 30%
inhibition [13]: 23%
IC50 (PC-3): 2410 nM
IC50 (KG-1): 150 nM
Activity [14]: 7.5%
half-life [15]: > 200 min
solubility thermodynamic at 3 h [16]: 66.2 µg/mL (≈ 202 µM)
IC50 (KMS-12-BM): 2020 nM
